What was measured:
[1] = folding enthalpy; higher = less favourable; fluorescence melt of hairpins on a sequencing array, two-state fit; details: sodium 0.088 M
Outline: (§1)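 To match UV melts, fitted temperatures were raised by 9.35 °C. These fits were bootstrapped two-state models that gave melting temperature and folding enthalpy, combined by inverse variance over four replicates. The input was normalised Cy3 fluorescence of library hairpins with annealed Cy3 and quencher oligos on a sequenced MiSeq flow cell, imaged in 50 mM Na-HEPES pH 8.0, 25 mM NaCl in 2.5 °C steps up to 60 °C.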

[2] = melting temperature; fluorescence melt of hairpins on a sequencing array, two-state fit, raised by 9.35 °C to match UV melts; details: sodium 0.088 M
Outline: as §1

Row | Sequence | folding enthalpy [1] | Tm [2]
1 | GTACAGGGAAACCTGCAC ((.((((....)))).)) | -22.4 kcal/mol | 39.7 °C
2 | GTACAGGGAAACTTGTAC (((((.(....).))))) | -30.4 kcal/mol | 39.8 °C
3 | GTACAGGGAAACTTGTGC (.(((.(....).))).) | -16 kcal/mol | 27.9 °C
4 | GTACATCGAAAGATTAC (((.(((....)))))) | -20.3 kcal/mol | 32.1 °C
5 | GTACCACGAAAGTGTAC (((.(((....)))))) | -22 kcal/mol | 42.3 °C
6 | GTACCAGGAAACTGATAC (((.(((....))).))) | -26.6 kcal/mol | 31.4 °C
7 | GTACCAGGAAACTGGTGC (.(((((....))))).) | -43 kcal/mol | 51.4 °C
8 | GTACCCCGAAAGGGATAC (((.(((....))).))) | -19.6 kcal/mol | 46.1 °C
9 | GTACCCCGAAAGGGTAC (((.(((....)))))) | -28.3 kcal/mol | 58.3 °C
10 | GTACCCGAAAGGGAATAC ((((((....)))..))) | -12.4 kcal/mol | 29.7 °C
11 | GTACCCGAAAGGGCGTAC ((((((....)))..))) | -14.3 kcal/mol | 34.2 °C
12 | GTACCCGAAAGGGTTAC ((((((....))).))) | -13.4 kcal/mol | 46.4 °C
13 | GTACCGGGAAACCGATAC (((.(((....))).))) | -27.7 kcal/mol | 40 °C
14 | GTACCGGGAAACTGGTAC (((((.(....).))))) | -33.2 kcal/mol | 51.4 °C
15 | GTACGAGGAAACTTGTAC ((((.((....)).)))) | -37.1 kcal/mol | 44 °C
16 | GTACGCCGAAAGGCTAC (((.(((....)))))) | -15.1 kcal/mol | 47.6 °C
17 | GTACGCGAAAGCGATAC ((((((....))).))) | -13.9 kcal/mol | 48.2 °C
18 | GTACGCGAAAGCGATTAC ((((((....)))..))) | -11.2 kcal/mol | 29.7 °C
19 | GTACGCGAAAGCGTCTAC ((((((....)))..))) | -7.82 kcal/mol | 39.9 °C

Row | Sequence | folding enthalpy [1] | Tm [2]
20 | GTACGCGAAAGCGTGTAC ((((((....)))..))) | -9.86 kcal/mol | 38 °C
21 | GTACGGAAACGTAC (((((....))))) | -32.4 kcal/mol | 53.7 °C
22 | GTACGGGGAAACCCGCAC ((.((((....)))).)) | -18.6 kcal/mol | 54.3 °C
23 | GTACGGGGAAACCTGTGC (.((.((....)).)).) | -25.8 kcal/mol | 37.3 °C
24 | GTACGTCGAAAGACATAC (((.(((....))).))) | -20.1 kcal/mol | 38.4 °C
25 | GTACGTGGAAACGTGTAC ((((..(....)..)))) | -12.3 kcal/mol | 37.4 °C
26 | GTACTACGAAAGTAATAC (((.(((....))).))) | -15.2 kcal/mol | 29.8 °C
27 | GTACTAGAAATAGTAC ((((((....)))))) | -27.2 kcal/mol | 42.4 °C
28 | GTACTCGAAAGAGCTAC ((((((....))).))) | -16.4 kcal/mol | 35 °C
29 | GTACTCGCGAAAGCGTAC (((..(((....)))))) | -11.1 kcal/mol | 30.4 °C
30 | GTACTGAAAAGTAC (((((....))))) | -20.8 kcal/mol | 46.8 °C
31 | GTACTGGGAAACTAGTGC (.(((.(....).))).) | -19.4 kcal/mol | 31.2 °C
32 | GTACTTGGAAACAAGCAC ((.((((....)))).)) | -25.8 kcal/mol | 37.8 °C
33 | GTAGAAGCGAAAGCTTAC (((..(((....)))))) | -11.6 kcal/mol | 30.1 °C
34 | GTAGACCCGAAAGGGTAC (((..(((....)))))) | -9.26 kcal/mol | 32.3 °C
35 | GTAGACCGAAAGGTGTAC (((.(((....))).))) | -36.3 kcal/mol | 50.8 °C
36 | GTAGACCGAAAGGTTAC (((.(((....)))))) | -16.7 kcal/mol | 38.5 °C
37 | GTAGACGAAAGTCCGTAC ((((((....)))..))) | -8.44 kcal/mol | 21 °C
38 | GTAGACGAAAGTCGATAC ((((((....)))..))) | -11.2 kcal/mol | 34.7 °C
